Reference: ChEMBL document CHEMBL5653631, “A Potent and Selective ULK1 Inhibitor Suppresses Autophagy and Sensitizes Cancer Cells to Nutrient Stress” (iScience, 2018)
Values belong to the compound of their own block, whether it stands above or below them.

Columns and labels:
[1] = biological target: Cyclin-dependent kinase 13 (Homo sapiens) (UniProt Q14004); experiment: Inhibition of human recombinant CHED at 500 nM related to control ULK1
[2] = biological target: T1, Serine/threonine-protein kinase Sgk3 (Homo sapiens) (UniProt Q96BR1); experiment: Inhibition of human recombinant SGK3 at 40 nM related to control ULK1
T1 sequence (whole entry): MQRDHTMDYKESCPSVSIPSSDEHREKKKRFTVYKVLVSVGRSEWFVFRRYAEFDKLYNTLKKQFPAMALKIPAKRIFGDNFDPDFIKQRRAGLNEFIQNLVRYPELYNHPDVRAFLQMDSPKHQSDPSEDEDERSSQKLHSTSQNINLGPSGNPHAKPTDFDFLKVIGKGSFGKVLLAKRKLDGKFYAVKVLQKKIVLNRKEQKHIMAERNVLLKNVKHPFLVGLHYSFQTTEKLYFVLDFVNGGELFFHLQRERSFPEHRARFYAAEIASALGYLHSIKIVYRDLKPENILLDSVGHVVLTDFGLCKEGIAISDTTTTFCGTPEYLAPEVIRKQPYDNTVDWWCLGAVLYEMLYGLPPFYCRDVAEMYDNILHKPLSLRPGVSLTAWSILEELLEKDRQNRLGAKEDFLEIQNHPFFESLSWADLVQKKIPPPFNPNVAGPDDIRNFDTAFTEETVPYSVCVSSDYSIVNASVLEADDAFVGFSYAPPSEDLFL

[3] = biological target: T2, Serine/threonine-protein kinase NLK (Homo sapiens) (UniProt Q9UBE8); experiment: Inhibition of human recombinant NLK at 40 nM in presence of ATP by radiometric assay relative to control
T2 sequence (whole entry): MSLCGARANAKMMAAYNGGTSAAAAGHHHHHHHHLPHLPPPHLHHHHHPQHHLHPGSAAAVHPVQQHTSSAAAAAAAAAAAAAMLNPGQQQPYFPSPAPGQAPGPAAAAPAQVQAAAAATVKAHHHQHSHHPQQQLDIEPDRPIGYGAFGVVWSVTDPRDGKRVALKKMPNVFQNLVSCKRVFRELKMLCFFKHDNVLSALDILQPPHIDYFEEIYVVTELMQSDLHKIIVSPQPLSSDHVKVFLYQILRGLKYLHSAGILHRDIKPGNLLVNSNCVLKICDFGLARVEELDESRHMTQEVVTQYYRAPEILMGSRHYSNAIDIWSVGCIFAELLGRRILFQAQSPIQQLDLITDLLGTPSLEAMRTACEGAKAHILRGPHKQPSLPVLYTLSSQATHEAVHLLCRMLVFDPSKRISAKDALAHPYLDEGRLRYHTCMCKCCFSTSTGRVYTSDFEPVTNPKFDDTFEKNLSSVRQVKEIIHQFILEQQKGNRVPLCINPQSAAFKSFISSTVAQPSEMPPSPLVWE

[4] = biological target: Angiopoietin-1 receptor (Homo sapiens) (UniProt Q02763); experiment: Inhibition of human recombinant Tie2 at 40 nM related to control ULK1
[5] = biological target: Casein kinase I isoform gamma-2 (Homo sapiens) (UniProt P78368); experiment: Inhibition of human recombinant CK1g2 at 40 nM in presence of ATP by radiometric assay relative to control
[6] = biological target: Calcium/calmodulin-dependent protein kinase type 1G (Homo sapiens) (UniProt Q96NX5); experiment: Inhibition of human recombinant CaMK1g at 40 nM in presence of ATP by radiometric assay relative to control
[7] = biological target: T3, Serine/threonine-protein kinase A-Raf (Homo sapiens) (UniProt P10398); experiment: Inhibition of human recombinant ARAF at 40 nM related to control ULK1
T3 sequence (whole entry): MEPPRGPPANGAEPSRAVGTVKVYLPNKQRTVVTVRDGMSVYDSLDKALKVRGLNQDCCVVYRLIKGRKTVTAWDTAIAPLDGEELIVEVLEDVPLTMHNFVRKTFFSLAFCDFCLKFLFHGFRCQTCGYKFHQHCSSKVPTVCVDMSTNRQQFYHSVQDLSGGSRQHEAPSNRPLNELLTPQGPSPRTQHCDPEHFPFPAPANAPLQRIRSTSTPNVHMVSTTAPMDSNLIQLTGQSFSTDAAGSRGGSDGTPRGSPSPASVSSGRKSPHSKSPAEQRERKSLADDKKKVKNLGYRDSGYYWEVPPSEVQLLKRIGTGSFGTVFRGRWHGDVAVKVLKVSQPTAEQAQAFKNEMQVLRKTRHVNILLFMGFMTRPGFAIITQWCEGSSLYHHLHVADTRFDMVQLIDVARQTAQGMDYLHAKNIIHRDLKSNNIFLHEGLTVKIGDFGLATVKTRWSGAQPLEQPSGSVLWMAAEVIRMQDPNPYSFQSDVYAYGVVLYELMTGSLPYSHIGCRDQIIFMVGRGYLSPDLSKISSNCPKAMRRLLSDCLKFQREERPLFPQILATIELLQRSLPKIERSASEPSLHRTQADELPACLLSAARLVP
How it was run: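 Radiometric activity assays in a panel of 327 human recombinant kinases, each run in duplicate at one inhibitor concentration. Activity remaining is expressed as percent of vehicle control, and percent inhibition is calculated as 100% minus percent activity remaining.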

[8] = biological target: Fibroblast growth factor receptor 4 (Homo sapiens) (UniProt P22455); experiment: Inhibition of human recombinant FGFR4 at 40 nM related to control ULK1
[9] = biological target: T4, Inhibitor of nuclear factor kappa-B kinase subunit beta (Homo sapiens) (UniProt O14920); experiment: Inhibition of human recombinant IKKb at 15 nM related to control ULK1
T4 sequence (whole entry): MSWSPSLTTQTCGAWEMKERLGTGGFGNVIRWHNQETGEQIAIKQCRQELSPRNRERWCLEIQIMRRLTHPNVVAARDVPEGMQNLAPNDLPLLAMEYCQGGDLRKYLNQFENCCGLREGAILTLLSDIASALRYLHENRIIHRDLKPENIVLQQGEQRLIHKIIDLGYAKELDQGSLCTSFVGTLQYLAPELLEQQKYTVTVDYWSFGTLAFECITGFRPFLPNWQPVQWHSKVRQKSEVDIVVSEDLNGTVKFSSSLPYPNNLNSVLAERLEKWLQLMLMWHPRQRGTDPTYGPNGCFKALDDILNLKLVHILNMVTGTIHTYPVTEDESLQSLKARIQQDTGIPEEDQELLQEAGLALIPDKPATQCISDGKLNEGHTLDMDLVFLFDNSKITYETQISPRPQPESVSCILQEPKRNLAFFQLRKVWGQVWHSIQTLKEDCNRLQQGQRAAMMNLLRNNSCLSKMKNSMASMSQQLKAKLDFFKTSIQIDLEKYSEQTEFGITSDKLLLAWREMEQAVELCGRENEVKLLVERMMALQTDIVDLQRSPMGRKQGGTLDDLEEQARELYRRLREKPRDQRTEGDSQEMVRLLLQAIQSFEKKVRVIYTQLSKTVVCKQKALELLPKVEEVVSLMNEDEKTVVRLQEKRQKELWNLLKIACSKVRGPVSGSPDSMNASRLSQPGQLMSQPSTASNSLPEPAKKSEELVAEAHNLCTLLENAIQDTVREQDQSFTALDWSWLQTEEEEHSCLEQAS

[10] = biological target: T2, Serine/threonine-protein kinase NLK (Homo sapiens); experiment: Inhibition of human recombinant NLK at 15 nM in presence of ATP by radiometric assay relative to control

Calcium/calmodulin-dependent protein kinase type 1G (Homo sapiens), sequence (Q96NX5 whole entry): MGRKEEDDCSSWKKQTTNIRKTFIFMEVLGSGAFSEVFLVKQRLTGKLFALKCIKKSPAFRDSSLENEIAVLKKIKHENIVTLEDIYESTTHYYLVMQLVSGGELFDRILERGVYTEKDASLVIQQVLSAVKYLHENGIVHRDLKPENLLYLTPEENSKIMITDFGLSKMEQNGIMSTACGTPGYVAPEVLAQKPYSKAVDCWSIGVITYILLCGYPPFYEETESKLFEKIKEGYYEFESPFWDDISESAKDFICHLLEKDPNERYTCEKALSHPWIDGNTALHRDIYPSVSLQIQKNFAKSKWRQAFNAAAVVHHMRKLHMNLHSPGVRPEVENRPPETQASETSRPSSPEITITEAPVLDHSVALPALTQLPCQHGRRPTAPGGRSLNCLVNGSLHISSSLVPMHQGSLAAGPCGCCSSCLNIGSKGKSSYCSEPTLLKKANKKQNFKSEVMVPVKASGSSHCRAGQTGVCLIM
Fibroblast growth factor receptor 4 (Homo sapiens), sequence (P22455 22-802 limits assumed): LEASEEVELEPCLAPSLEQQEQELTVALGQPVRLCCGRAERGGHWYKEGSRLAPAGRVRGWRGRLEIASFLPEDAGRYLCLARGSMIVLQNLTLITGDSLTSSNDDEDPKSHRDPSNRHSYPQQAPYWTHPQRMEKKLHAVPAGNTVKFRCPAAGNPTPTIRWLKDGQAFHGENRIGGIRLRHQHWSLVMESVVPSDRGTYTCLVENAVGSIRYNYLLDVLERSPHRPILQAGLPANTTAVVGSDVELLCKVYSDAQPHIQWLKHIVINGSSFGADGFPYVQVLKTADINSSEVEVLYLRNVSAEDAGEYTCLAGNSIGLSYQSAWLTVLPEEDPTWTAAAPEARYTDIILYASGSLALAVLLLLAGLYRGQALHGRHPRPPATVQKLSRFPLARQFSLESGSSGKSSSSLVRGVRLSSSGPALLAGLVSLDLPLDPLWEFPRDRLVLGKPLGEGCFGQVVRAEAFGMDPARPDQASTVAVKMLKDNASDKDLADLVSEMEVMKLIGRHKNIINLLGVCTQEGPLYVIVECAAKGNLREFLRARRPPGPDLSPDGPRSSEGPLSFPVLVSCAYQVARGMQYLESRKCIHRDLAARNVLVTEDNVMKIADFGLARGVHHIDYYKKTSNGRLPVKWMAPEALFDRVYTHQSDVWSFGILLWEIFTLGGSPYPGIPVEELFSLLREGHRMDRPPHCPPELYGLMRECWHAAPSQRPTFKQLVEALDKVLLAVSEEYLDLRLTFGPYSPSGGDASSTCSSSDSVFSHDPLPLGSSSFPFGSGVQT
Angiopoietin-1 receptor (Homo sapiens), sequence (Q02763 whole entry, canonical isoform): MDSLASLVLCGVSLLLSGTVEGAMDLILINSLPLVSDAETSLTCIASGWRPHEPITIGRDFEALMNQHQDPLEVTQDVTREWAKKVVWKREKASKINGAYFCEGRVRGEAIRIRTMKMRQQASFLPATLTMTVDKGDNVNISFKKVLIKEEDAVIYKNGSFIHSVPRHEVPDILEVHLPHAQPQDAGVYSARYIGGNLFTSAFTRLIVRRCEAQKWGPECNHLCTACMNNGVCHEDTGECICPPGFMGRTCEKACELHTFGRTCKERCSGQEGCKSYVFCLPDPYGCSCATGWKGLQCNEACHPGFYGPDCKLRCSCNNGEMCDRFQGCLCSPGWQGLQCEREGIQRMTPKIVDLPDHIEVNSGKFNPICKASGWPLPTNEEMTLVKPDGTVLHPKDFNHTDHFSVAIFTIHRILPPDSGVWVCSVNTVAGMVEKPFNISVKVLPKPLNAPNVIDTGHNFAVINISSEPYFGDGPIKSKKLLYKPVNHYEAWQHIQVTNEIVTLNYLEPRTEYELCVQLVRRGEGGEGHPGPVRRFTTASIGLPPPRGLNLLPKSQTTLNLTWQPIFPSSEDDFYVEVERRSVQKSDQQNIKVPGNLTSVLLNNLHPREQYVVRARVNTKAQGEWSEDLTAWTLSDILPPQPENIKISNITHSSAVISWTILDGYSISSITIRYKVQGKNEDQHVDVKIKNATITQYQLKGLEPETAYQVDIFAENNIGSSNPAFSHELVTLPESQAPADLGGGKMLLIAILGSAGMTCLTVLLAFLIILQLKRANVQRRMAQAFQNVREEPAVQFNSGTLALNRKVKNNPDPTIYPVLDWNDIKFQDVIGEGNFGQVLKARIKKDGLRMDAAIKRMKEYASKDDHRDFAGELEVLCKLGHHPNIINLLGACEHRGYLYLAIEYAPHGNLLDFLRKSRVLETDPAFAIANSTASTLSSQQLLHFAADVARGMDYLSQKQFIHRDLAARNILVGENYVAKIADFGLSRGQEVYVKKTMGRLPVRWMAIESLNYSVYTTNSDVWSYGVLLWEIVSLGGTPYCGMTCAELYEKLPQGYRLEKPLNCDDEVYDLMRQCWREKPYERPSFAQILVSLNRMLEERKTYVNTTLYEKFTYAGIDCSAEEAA
Casein kinase I isoform gamma-2 (Homo sapiens), sequence (P78368 whole entry, looked up, canonical isoform): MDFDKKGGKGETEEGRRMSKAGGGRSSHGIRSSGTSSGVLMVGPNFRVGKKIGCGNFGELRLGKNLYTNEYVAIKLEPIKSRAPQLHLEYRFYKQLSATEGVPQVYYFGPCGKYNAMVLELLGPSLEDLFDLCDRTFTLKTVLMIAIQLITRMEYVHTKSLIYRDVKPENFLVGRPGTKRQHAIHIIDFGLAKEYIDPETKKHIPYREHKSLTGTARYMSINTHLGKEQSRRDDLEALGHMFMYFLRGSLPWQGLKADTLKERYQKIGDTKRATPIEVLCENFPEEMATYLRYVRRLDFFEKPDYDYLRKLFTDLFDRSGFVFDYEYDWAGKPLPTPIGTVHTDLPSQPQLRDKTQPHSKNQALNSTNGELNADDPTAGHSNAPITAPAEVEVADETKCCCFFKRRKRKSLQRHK
Cyclin-dependent kinase 13 (Homo sapiens), sequence (Q14004 whole entry, looked up): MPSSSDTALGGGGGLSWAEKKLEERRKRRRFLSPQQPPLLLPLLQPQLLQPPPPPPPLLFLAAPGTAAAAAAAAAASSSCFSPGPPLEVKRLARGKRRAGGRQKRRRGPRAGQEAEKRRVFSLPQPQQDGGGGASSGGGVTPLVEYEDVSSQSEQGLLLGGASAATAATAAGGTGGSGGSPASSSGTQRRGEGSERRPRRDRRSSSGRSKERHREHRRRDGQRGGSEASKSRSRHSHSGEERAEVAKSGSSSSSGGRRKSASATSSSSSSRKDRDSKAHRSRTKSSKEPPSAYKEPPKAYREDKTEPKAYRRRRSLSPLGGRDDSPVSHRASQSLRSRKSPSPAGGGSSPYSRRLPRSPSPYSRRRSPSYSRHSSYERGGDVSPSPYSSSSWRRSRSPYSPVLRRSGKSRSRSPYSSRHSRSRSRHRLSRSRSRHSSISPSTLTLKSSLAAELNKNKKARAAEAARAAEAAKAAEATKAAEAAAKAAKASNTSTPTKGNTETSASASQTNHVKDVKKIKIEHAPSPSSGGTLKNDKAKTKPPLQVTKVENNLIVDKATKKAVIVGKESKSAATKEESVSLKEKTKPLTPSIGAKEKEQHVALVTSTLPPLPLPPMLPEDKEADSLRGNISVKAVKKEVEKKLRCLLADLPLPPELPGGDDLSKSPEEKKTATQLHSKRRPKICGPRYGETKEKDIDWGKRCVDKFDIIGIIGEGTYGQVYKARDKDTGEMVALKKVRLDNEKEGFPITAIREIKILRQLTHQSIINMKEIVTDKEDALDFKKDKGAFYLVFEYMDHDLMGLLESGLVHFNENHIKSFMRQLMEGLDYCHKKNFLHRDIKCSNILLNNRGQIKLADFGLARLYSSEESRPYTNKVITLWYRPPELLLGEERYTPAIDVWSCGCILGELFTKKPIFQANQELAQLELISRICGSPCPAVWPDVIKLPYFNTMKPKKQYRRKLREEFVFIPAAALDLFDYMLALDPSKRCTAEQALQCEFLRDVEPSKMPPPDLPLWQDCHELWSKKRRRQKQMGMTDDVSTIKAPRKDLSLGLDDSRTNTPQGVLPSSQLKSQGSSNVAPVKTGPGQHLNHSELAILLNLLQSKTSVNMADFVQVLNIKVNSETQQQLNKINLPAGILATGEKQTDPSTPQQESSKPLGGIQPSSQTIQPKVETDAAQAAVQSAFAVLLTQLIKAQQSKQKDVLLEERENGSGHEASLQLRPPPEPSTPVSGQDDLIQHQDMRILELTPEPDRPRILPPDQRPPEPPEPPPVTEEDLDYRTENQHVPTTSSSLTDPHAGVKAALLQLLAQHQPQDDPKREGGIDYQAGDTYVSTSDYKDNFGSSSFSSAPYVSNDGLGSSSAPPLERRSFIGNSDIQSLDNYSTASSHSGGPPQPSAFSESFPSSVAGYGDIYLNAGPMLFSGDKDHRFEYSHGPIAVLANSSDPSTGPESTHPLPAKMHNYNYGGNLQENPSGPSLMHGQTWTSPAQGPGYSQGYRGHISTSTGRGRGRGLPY

fold change (FC) [1]: 0
SMILES: CNC(=O)c1ccccc1Oc1nc(Nc2cc(OC)c(OC)c(OC)c2)ncc1Br

fold change (FC) [2]: 0
inhibition [3]: 47%
fold change (FC) [4]: 0
inhibition [5]: 5%
inhibition [6]: 0%
fold change (FC) [7]: 0
fold change (FC) [8]: 0
SMILES: O=C(N[C@@H](C1CC1)C(F)(F)F)c1cc(-c2cnn3cc(-c4ccc(F)cc4)cnc23)cs1

fold change (FC) [9]: 0
inhibition [10]: 9%
SMILES: CC(C)[C@H](NC(=O)c1cc(-c2cnn3cc(-c4ccc(OCCN5CCCCC5)cc4)cnc23)cs1)C(F)(F)F
